In ChEMBL document CHEMBL1165965, “Synthesis and structure-activity relationships of 1,2,3,4-tetrahydropyrido[2,3-b]pyrazines as potent and selective inhibitors of the anaplastic lymphoma kinase” (Bioorg Med Chem, 2010) one finds inhibition data, which are given here for eight molecules.

The target of assay [1] is Tyrosine-protein kinase HCK (Homo sapiens) (UniProt P08631). Put plainly: Inhibition of HCK at 1 uM. A digest of the protocol: (§1)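 Single-concentration screen on the Ambit KINOMEscan platform, run against a panel of 250–400 kinases. Per-kinase inhibition was also summarized as S(90), the fraction of kinases inhibited by more than 90%.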
The target of assay [2] is T1, Dual specificity mitogen-activated protein kinase kinase 4 (Homo sapiens) (UniProt P45985).
T1 sequence (whole entry): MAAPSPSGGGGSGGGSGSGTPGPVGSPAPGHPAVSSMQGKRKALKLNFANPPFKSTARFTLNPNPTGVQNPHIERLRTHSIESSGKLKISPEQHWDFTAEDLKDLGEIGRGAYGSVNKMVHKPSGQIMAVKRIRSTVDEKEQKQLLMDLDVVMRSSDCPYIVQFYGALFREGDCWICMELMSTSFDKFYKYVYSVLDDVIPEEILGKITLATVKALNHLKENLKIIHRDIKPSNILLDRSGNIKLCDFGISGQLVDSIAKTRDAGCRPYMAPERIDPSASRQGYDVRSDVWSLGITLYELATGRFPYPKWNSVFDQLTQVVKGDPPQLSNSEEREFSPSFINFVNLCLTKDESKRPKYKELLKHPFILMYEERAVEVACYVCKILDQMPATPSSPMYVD
Put plainly: Inhibition of MEK4 at 1 uM.

For assay [3], the target named is T2, Testis-specific serine/threonine-protein kinase 1 (Homo sapiens) (UniProt Q9BXA7).
T2 sequence (whole entry): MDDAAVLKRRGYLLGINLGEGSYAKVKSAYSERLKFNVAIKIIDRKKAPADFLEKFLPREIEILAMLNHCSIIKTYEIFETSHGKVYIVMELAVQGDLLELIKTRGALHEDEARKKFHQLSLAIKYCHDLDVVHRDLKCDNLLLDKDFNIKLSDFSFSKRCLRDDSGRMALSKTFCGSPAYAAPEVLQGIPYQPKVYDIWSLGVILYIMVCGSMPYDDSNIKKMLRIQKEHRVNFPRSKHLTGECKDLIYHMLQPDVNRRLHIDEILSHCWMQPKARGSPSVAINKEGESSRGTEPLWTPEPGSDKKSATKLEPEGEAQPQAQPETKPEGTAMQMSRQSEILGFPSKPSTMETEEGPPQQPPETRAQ
In words: Inhibition of TSSK1B at 1 uM.

For assay [4], the target named is Tyrosine-protein kinase Fer (Homo sapiens) (UniProt P16591). Put plainly: Inhibition of FER at 1 uM. A digest of the protocol:
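Single-concentration screen using Ambit Bioscience KINOMEscan technology across a panel of 250–400 kinases. Per-kinase inhibition from this screen was summarized as S(90), the fraction of kinases inhibited by more than 90%.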

The target in assay [5] is Leukocyte tyrosine kinase receptor (Homo sapiens) (UniProt P29376). Put plainly: Inhibition of LTK at 1 uM. A digest of the protocol: as §1
For assay [6], the target named is T3, Atypical kinase COQ8B, mitochondrial (Homo sapiens) (UniProt Q96D53).
T3 sequence (whole entry): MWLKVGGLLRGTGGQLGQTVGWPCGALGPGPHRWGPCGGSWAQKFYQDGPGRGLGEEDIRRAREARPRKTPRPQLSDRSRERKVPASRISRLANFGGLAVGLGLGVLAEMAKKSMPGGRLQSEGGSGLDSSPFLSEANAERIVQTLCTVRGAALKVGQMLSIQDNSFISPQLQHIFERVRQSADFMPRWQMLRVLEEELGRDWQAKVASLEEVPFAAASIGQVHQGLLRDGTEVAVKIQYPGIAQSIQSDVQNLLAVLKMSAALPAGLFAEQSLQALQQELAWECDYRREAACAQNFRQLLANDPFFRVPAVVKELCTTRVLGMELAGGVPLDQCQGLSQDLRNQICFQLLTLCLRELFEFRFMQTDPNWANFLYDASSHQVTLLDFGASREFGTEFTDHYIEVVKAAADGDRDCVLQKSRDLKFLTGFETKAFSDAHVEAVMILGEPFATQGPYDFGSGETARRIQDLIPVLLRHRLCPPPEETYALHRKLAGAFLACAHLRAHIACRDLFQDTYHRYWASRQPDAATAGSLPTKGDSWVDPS
Put plainly: Inhibition of ADCK4 at 1 uM. A digest of the protocol: (§2)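 Ambit KINOMEscan screen at a single concentration across a 250–400 kinase panel, recorded as percent inhibition. Selectivity was expressed as S(90), the fraction of kinases inhibited >90%.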

In assay [7] the target is Serine/threonine-protein kinase 32B (Homo sapiens) (UniProt Q9NY57). Put plainly: Inhibition of YANK2 at 1 uM.
The target of assay [8] is Mitogen-activated protein kinase kinase kinase 11 (Homo sapiens) (UniProt Q16584). In words: Inhibition of MLK3 at 1 uM. A digest of the protocol:
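Kinase-panel screen using KINOMEscan technology, with 250–400 kinases per panel. Each compound was tested at a single concentration, and inhibition of each kinase was recorded. Selectivity was summarised as S(90), the fraction of kinases inhibited by more than 90%.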

Assay [9] deals with Calcium/calmodulin-dependent protein kinase type 1G (Homo sapiens) (UniProt Q96NX5). In words: Inhibition of CAMK1G at 1 uM. A digest of the protocol:
as §2

In assay [10] the target is Calcium/calmodulin-dependent protein kinase type II subunit beta (Homo sapiens) (UniProt Q13554). In words: Inhibition of CAMK2B at 1 uM. A digest of the protocol: as §2
Assay [11] addresses Serine/threonine-protein kinase 35 (Homo sapiens) (UniProt Q8TDR2). Put plainly: Inhibition of STK35 at 1 uM.
Assay [12] concerns the target Phosphatidylinositol 4,5-bisphosphate 3-kinase catalytic subunit beta isoform (Homo sapiens) (UniProt P42338). In words: Inhibition of PIK3CB at 1 uM.
In assay [13] the target is Calcium/calmodulin-dependent protein kinase type II subunit alpha (Homo sapiens) (UniProt Q9UQM7). In words: Inhibition of CAMK2A at 1 uM. The method in brief:
as §2

Assay [14] addresses T4, Megakaryocyte-associated tyrosine-protein kinase (Homo sapiens) (UniProt P42679).
T4 sequence (whole entry): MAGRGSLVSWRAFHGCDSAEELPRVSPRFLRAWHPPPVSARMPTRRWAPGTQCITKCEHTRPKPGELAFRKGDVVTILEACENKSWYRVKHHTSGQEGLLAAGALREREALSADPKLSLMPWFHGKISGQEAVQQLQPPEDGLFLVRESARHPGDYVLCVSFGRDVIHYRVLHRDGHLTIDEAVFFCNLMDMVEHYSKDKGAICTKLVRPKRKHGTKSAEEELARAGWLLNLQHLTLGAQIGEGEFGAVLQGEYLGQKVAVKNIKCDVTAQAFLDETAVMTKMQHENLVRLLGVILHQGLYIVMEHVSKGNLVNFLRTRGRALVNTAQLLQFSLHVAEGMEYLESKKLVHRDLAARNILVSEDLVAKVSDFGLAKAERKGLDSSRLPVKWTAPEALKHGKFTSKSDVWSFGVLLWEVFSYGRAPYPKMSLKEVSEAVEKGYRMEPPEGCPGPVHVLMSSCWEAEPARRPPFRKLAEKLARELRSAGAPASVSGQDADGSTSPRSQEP
Put plainly: Inhibition of CTK at 1 uM.

The target of assay [15] is SRSF protein kinase 1 (Homo sapiens) (UniProt Q96SB4). In words: Inhibition of SRPK1 at 1 uM.
For assay [16], the target named is Activated CDC42 kinase 1 (Homo sapiens) (UniProt Q07912). In words: Inhibition of TNK2 at 1 uM. The method in brief: as §1

As a reminder, the inhibition is the relative decrease from the control value, in per cent.

Sequence of Phosphatidylinositol 4,5-bisphosphate 3-kinase catalytic subunit beta isoform (Homo sapiens) (P42338 whole entry, looked up, canonical isoform): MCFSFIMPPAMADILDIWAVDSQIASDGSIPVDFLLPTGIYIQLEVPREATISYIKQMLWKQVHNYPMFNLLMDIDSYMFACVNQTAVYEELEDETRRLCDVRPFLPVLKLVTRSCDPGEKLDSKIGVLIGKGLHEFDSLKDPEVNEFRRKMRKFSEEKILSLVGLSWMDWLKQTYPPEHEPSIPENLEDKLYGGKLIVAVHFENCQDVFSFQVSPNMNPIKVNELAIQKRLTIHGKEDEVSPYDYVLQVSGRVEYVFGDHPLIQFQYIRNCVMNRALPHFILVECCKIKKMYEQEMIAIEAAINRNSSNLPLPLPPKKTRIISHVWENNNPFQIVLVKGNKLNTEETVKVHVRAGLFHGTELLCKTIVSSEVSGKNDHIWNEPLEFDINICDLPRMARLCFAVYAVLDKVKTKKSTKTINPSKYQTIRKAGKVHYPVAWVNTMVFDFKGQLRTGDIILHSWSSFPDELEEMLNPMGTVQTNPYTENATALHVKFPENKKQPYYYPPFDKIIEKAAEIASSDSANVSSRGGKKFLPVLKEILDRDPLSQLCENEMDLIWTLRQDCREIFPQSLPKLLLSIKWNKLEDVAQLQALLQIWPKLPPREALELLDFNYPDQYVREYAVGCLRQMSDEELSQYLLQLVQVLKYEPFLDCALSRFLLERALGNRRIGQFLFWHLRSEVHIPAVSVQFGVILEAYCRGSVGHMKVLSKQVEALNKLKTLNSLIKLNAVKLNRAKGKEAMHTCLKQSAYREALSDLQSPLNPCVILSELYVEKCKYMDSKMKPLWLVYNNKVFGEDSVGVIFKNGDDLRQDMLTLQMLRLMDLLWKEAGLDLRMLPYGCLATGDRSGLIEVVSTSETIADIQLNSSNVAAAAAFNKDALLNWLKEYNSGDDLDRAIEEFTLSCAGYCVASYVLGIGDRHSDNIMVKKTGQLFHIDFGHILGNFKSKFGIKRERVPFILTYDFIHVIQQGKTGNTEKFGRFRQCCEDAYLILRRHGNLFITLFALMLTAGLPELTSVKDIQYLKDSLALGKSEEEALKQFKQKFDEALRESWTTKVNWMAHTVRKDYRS
Sequence of Calcium/calmodulin-dependent protein kinase type II subunit alpha (Homo sapiens) (Q9UQM7 whole entry): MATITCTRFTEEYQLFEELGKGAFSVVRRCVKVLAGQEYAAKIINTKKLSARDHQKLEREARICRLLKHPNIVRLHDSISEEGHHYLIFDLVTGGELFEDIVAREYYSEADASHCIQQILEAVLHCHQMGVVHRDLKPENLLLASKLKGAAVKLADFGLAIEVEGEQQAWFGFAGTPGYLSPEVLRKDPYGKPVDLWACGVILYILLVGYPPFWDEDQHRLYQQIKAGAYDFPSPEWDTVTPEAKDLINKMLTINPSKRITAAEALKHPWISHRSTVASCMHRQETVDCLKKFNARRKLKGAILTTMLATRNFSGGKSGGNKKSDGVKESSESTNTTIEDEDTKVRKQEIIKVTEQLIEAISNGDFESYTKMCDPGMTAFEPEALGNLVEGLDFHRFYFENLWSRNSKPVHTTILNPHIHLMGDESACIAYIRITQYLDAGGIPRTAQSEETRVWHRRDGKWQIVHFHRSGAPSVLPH
Sequence of Calcium/calmodulin-dependent protein kinase type II subunit beta (Homo sapiens) (Q13554 whole entry): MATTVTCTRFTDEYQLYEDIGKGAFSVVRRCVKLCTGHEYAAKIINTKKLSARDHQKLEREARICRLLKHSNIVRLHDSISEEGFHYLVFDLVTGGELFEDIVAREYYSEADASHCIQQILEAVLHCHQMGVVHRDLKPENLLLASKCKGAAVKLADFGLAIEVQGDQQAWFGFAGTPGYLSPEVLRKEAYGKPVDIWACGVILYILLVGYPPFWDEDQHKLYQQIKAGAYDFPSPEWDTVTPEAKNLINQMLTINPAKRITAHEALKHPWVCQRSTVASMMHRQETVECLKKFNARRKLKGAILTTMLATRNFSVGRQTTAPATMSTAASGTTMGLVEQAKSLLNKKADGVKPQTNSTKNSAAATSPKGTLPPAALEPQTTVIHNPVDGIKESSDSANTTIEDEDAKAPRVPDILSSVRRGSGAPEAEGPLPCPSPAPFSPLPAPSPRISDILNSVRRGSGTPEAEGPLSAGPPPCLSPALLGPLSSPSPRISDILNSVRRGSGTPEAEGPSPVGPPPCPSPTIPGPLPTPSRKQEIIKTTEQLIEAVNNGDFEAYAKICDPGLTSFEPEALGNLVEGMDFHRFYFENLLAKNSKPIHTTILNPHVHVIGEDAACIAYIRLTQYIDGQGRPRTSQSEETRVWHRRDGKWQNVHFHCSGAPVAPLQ
Sequence of Tyrosine-protein kinase HCK (Homo sapiens) (P08631 2-526 limits assumed): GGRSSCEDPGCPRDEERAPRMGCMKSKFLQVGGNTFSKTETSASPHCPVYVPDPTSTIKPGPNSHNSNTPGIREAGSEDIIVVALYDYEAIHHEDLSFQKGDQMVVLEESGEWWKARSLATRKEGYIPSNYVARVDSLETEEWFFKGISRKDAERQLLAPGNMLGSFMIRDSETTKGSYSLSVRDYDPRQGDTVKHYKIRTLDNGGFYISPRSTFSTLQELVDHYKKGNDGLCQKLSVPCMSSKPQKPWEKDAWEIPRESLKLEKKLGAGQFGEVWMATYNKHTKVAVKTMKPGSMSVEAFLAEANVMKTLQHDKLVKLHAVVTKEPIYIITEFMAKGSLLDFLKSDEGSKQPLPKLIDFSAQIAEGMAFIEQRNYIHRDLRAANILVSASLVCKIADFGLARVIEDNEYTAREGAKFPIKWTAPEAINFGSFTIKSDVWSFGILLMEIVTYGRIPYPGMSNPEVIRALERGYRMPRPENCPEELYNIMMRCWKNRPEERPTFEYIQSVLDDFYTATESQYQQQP
Sequence of Serine/threonine-protein kinase 35 (Homo sapiens) (Q8TDR2 whole entry, canonical isoform): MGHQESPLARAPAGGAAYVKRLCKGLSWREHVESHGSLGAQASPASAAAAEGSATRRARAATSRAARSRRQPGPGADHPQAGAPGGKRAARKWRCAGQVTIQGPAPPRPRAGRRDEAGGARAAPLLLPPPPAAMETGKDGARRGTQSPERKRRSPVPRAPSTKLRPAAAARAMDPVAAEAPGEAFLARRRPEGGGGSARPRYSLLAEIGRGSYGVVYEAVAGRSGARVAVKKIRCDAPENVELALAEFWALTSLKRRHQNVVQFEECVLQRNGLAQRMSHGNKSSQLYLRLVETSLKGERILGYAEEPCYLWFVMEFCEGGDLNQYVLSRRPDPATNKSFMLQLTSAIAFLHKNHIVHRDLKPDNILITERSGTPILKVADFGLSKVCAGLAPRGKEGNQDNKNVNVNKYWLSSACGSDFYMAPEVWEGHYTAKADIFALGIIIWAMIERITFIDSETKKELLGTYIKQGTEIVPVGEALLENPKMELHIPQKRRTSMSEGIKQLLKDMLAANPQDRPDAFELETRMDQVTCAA
Sequence of Leukocyte tyrosine kinase receptor (Homo sapiens) (P29376 whole entry): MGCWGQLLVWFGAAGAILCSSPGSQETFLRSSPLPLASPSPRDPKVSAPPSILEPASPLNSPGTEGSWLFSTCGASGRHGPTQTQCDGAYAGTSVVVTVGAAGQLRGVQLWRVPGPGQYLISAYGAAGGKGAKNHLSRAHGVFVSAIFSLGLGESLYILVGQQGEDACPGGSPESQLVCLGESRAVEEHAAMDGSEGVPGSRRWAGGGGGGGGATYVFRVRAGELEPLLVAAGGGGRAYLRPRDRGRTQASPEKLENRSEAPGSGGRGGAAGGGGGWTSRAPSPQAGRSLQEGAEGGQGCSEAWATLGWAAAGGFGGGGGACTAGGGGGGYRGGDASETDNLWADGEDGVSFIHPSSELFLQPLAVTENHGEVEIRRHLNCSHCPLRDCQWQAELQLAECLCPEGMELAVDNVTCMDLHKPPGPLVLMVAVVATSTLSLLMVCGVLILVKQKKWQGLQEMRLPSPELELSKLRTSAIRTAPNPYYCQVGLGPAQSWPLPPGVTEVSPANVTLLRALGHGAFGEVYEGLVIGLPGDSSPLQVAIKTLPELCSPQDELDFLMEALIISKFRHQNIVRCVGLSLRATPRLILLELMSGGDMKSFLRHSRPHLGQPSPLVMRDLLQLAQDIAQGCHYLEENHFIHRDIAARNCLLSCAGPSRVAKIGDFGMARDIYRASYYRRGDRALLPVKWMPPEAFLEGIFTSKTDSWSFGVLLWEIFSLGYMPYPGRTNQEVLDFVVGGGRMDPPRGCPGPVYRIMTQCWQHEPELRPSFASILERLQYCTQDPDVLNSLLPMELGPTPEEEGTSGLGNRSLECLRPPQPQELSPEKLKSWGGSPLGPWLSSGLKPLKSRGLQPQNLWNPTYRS
Sequence of Calcium/calmodulin-dependent protein kinase type 1G (Homo sapiens) (Q96NX5 whole entry): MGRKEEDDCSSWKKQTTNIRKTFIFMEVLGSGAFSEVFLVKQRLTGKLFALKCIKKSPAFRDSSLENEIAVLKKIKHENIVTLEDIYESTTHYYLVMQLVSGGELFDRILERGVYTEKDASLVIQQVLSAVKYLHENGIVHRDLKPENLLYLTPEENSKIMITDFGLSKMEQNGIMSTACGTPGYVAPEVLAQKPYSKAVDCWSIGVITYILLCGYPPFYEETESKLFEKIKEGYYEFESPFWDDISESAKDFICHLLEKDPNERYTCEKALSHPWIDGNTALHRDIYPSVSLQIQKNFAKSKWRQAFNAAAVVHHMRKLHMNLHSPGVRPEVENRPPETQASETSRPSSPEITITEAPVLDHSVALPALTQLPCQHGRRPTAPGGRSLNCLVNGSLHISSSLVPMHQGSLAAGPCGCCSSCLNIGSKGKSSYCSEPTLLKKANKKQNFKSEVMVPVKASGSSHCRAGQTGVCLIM
Sequence of Serine/threonine-protein kinase 32B (Homo sapiens) (Q9NY57 whole entry): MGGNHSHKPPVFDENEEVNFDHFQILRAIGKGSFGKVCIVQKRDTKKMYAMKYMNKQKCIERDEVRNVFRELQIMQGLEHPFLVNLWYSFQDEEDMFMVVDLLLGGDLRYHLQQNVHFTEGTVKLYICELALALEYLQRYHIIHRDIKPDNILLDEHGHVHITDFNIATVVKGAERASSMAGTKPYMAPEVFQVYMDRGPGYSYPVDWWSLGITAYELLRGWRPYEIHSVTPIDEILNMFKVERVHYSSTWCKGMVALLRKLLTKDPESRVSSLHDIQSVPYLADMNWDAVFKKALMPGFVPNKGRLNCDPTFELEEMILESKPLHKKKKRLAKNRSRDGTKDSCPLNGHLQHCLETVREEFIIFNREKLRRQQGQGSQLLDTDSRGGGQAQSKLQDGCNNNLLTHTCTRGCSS

On to `FC(F)(F)c1ccc(Cl)cc1CN1CCNc2ncc(-c3ccnc(N4CCNCC4)c3)cc21`, for which the inhibition in assay [1] is < 50%; in assay [2] it was < 50%; in [3], < 50%; in assay [4], 97%; in assay [5], 100%; in assay [6], < 50%. In addition, the inhibition in assay [7], in assay [8], in assay [9], in [10], in assay [11] and in [12] was < 50% in each case. Besides, the inhibition in assay [13] is < 50%; in assay [14] it was < 50%; in assay [15], < 50%; in [16], 99%.
As to `CN1CCN(c2ccc(-c3cnc4c(c3)N(Cc3cc(F)ccc3F)CCN4)cn2)CC1`, the inhibition in [1] was < 50%; in assay [2] it was < 50%; in assay [3] it was < 50%; in assay [4], < 50%; in assay [5], 96.8%; in assay [6] it was < 50%. Further, the inhibition in assay [7], in [8], in assay [9], in [10], in assay [11] and in assay [12] was < 50% in each case. Moreover, the inhibition in assay [13] was < 50%; in [14], < 50%; in [15], < 50%; in assay [16], 79%.
As for `CN1CCN(c2ccc(-c3cnc4c(c3)N(Cc3cc(Cl)ccc3Cl)CCN4)cn2)CC1`, the inhibition in assay [1] is < 50%; in assay [2], < 50%; in assay [3], < 50%; in assay [4] it was < 50%; in assay [5], 97%; in assay [6] it was < 50%. In addition, the inhibition in assay [7], in [8], in assay [9], in [10], in [11] and in [12] was < 50% throughout. For the same molecule, the inhibition is < 50% in assay [13], < 50% in assay [14], < 50% in assay [15] and 88% in assay [16].
For the molecule `O=C(O)c1ccc(-c2cnc3c(c2)N(Cc2cc(Cl)ccc2C(F)(F)F)CCN3)cc1`, the inhibition was < 50% in [1]; < 50% in assay [4]; 92.7% in [5]; < 50% in assay [6]; < 50% in assay [7]; < 50% in assay [8]. In addition, the inhibition was < 50% in assay [9]; < 50% in assay [10]; < 50% in assay [13]; < 50% in assay [15]; 97.4% in assay [16].
As for `CN1CCN(c2ccc(-c3cnc4c(c3)N(Cc3cc(Cl)ccc3C(F)(F)F)CCN4)cn2)CC1`, the inhibition in assay [1] was < 50%; in assay [2] it was < 50%; in assay [3], < 50%; in assay [4], < 50%; in [5], 99%; in assay [6], < 50%. The inhibition in assay [7], in assay [8], in assay [9], in [10], in [11] and in assay [12] was < 50% each time. Also, the inhibition in [13] was < 50%; in assay [14], < 50%; in assay [15] it was < 50%; in assay [16], 98%.
Take `COC1CCN(C(=O)c2ccc(-c3cnc4c(c3)N(Cc3cc(Cl)ccc3C(F)(F)F)CCN4)cc2)CC1`: the inhibition in [1] was < 50%; in assay [4], < 50%; in [5], 95.5%; in assay [6], < 50%; in assay [7] it was < 50%; in [8] it was < 50%. Also, the inhibition was < 50% in assay [9]; < 50% in assay [10]; < 50% in assay [13]; < 50% in assay [14]; < 50% in [15]; 97.2% in assay [16].
Consider `O=C(c1ccc(-c2cnc3c(c2)N(Cc2cc(Cl)ccc2C(F)(F)F)CCN3)cc1)N1CCC(N2CCCC2)CC1`, for which the inhibition was < 50% in assay [1]; < 50% in assay [4]; 80.7% in [5]; < 50% in [6]; < 50% in assay [7]; < 50% in assay [8]. The inhibition in [9] was < 50%; in assay [10], < 50%; in assay [13], < 50%; in [14], < 50%; in [15], < 50%; in [16], 99.8%.
With `O=C(c1ccc(-c2cnc3c(c2)N(Cc2cc(Cl)ccc2C(F)(F)F)CCN3)cc1)N1CCCCC1`, the inhibition in assay [1] is < 50%; in assay [4], < 50%; in assay [5] it was 89.3%; in [6], < 50%; in assay [7] it was < 50%; in assay [8] it was < 50%. In addition, the inhibition is < 50% in [9]; < 50% in assay [10]; < 50% in [13]; < 50% in assay [14]; < 50% in assay [15]; 93.2% in [16].
